{
  "source": "ChEMBL document CHEMBL3352164",
  "about": "“Discovery of N-(2,4-di-tert-butyl-5-hydroxyphenyl)-4-oxo-1,4-dihydroquinoline-3-carboxamide (VX-770, ivacaftor), a potent and orally bioavailable CFTR potentiator” (J Med Chem, 2014)",
  "key": {"[1]": {"target": "Cystic fibrosis transmembrane conductance regulator (Homo sapiens, UniProt P13569, F508DEL)", "sequence (P13569 as listed by the source)": "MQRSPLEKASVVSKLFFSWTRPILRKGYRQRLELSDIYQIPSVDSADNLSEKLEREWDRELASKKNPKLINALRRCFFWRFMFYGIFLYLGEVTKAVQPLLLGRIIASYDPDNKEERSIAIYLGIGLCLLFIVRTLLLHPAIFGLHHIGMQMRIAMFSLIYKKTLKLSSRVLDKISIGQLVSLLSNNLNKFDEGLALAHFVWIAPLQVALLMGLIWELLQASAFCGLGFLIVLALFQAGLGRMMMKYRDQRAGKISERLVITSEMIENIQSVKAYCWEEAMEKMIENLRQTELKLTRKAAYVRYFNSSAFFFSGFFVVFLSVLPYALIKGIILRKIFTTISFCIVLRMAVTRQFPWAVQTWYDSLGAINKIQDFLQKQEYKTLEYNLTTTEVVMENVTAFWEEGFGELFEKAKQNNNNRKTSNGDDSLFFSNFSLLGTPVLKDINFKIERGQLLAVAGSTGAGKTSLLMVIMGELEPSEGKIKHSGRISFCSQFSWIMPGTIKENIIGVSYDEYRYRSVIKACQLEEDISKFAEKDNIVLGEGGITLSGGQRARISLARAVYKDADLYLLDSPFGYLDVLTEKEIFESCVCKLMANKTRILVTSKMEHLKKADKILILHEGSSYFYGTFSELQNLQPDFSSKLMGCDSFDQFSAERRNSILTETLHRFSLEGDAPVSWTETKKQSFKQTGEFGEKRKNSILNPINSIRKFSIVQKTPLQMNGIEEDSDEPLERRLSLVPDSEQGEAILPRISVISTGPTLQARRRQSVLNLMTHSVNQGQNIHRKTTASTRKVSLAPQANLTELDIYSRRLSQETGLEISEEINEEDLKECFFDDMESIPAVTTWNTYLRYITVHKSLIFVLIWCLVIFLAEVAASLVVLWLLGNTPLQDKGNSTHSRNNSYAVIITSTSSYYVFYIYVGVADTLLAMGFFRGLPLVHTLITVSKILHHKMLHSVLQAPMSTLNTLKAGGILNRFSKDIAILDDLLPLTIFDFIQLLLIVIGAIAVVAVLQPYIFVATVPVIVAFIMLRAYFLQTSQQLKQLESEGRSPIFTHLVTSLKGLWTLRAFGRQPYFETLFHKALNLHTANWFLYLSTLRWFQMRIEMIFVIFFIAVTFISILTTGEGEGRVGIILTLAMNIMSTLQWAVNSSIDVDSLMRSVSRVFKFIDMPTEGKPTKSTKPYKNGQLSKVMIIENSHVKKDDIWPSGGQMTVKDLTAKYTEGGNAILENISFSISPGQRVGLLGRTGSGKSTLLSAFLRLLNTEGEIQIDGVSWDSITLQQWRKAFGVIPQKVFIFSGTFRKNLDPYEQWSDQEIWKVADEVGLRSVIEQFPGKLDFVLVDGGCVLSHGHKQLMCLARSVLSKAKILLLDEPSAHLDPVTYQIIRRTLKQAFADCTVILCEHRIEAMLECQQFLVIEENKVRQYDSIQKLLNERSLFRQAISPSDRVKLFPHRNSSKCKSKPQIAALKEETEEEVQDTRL", "test": "Potentiation of human CFTR F508del mutant expressed in mouse NIH-3T3 cells after 30 mins by fluorescent voltage sensing optical assay", "type": "cell-based, NIH3T3", "in_short": "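NIH-3T3 fibroblasts stably expressing human F508del-CFTR were held 16–24 h at 27 °C to correct misfolding. Cells were washed in NaCl/HEPES bath, pH 7.4, then loaded with voltage-sensing dyes plus compound for 30 min at room temperature. Cl−-free bath with forskolin was added once, and membrane potential change was read by fluorescence. EC50 is mean ± SD of at least three determinations.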"}, "[2]": {"test": "Half life in Sprague-Dawley rat at 1.57 mg/kg, iv", "type": "ADME, organism-based", "set-up": "dose 1.57 mg/kg, route intravenous", "conditions": "in vivo", "in_short": "(§1)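 Animals (n = 3/group; male mouse, Sprague-Dawley rat, beagle dog, cynomolgus monkey) got a single iv dose in dimethyl isosorbide/ethanol/PEG400/D5W (10%/15%/35%/40%) at 1 mL/kg. Heparinized blood was drawn via an indwelling carotid cannula from predose to 48 h. Plasma was assayed by LC/MS/MS (LLOQ 1 ng/mL, linear 1–2500 ng/mL). Parameters came from noncompartmental analysis of mean profiles using measured doses.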"}, "[3]": {"test": "Volume of distribution at steady state in Sprague-Dawley rat at 1.57 mg/kg, iv", "type": "ADME, organism-based", "set-up": "dose 1.57 mg/kg, route intravenous", "conditions": "in vivo, read-out: Vdss", "in_short": "as §1"}, "[4]": {"test": "AUC (0 to infinity) in Sprague-Dawley rat at 1.57 mg/kg, iv", "type": "ADME, organism-based", "set-up": "time infinity, dose 1.57 mg/kg, route intravenous", "conditions": "plasma", "in_short": "(§2)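 Male Sprague−Dawley rats, n = 3/group, single iv dose in dimethyl isosorbide/ethanol/PEG400/D5W (10%/15%/35%/40%) at 1 mL/kg. Carotid cannula blood at predose, 5, 15, 30, 45 min and 1, 2, 4, 6, 8, 12, 24, 36, 48 h. Plasma levels by LC/MS/MS (LLOQ 1 ng/mL, linear 1–2500 ng/mL). Noncompartmental analysis of mean profiles using measured doses.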"}, "[5]": {"test": "Clearance in Sprague-Dawley rat at 1.57 mg/kg, iv", "type": "ADME, organism-based", "set-up": "dose 1.57 mg/kg, route intravenous", "conditions": "in vivo", "in_short": "as §1"}, "[6]": {"test_system": "Cystic fibrosis transmembrane conductance regulator (Homo sapiens), P13569 [F508del]", "sequence (P13569 as listed by the source)": "as above", "test": "Potentiation of human CFTR F508del mutant expressed in mouse NIH-3T3 cells at 30 uM after 30 mins by fluorescent voltage sensing optical assay relative to VRT-532", "type": "cell-based", "conditions": "NIH3T3", "in_short": "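Same F508del-CFTR NIH-3T3 membrane-potential assay: 27 °C correction for 16–24 h, dye plus compound for 30 min at room temperature, then forskolin in Cl−-free bath. Compounds below 50% activity at 30 μM were not titrated. Their response at 30 μM is given as % of VRT-532.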"}, "[7]": {"test": "Half life in Sprague-Dawley rat at 2.49 mg/kg, iv", "type": "ADME, organism-based", "set-up": "dose 2.49 mg/kg, route intravenous", "conditions": "in vivo", "in_short": "as §1"}, "[8]": {"test": "Volume of distribution at steady state in Sprague-Dawley rat at 2.49 mg/kg, iv", "type": "ADME, organism-based", "set-up": "dose 2.49 mg/kg, route intravenous", "conditions": "in vivo, read-out: Vdss", "in_short": "as §1"}, "[9]": {"test": "AUC (0 to infinity) in Sprague-Dawley rat at 2.49 mg/kg, iv", "type": "ADME, organism-based", "set-up": "time infinity, dose 2.49 mg/kg, route intravenous", "conditions": "plasma", "in_short": "as §2"}, "[10]": {"test": "Clearance in Sprague-Dawley rat at 2.49 mg/kg, iv", "type": "ADME, organism-based", "set-up": "dose 2.49 mg/kg, route intravenous", "conditions": "in vivo", "in_short": "as §1"}, "[11]": {"test": "Half life in Sprague-Dawley rat at 2.45 mg/kg, iv", "type": "ADME, organism-based", "set-up": "dose 2.45 mg/kg, route intravenous", "conditions": "in vivo", "in_short": "as §1"}, "[12]": {"test": "AUC (0 to infinity) in Sprague-Dawley rat at 2.45 mg/kg, iv", "type": "ADME, organism-based", "set-up": "time infinity, dose 2.45 mg/kg, route intravenous", "conditions": "plasma", "in_short": "as §2"}, "[13]": {"test": "Clearance in Sprague-Dawley rat at 2.45 mg/kg, iv", "type": "ADME, organism-based", "set-up": "dose 2.45 mg/kg, route intravenous", "conditions": "in vivo", "in_short": "as §1"}, "[14]": {"test": "Volume of distribution at steady state in Sprague-Dawley rat at 2.45 mg/kg, iv", "type": "ADME, organism-based", "set-up": "dose 2.45 mg/kg, route intravenous", "conditions": "in vivo, read-out: Vdss", "in_short": "as §1"}, "[15]": {"test": "Volume of distribution at steady state in Sprague-Dawley rat at 1.29 mg/kg, iv", "type": "ADME, organism-based", "set-up": "dose 1.29 mg/kg, route intravenous", "conditions": "in vivo, read-out: Vdss", "in_short": "as §1"}, "[16]": {"test": "Half life in Sprague-Dawley rat at 1.29 mg/kg, iv", "type": "ADME, organism-based", "set-up": "dose 1.29 mg/kg, route intravenous", "conditions": "in vivo", "in_short": "as §1"}, "[17]": {"test": "AUC (0 to infinity) in Sprague-Dawley rat at 1.29 mg/kg, iv", "type": "ADME, organism-based", "set-up": "dose 1.29 mg/kg, route intravenous, time infinity", "conditions": "plasma", "in_short": "as §2"}, "[18]": {"test": "Clearance in Sprague-Dawley rat at 1.29 mg/kg, iv", "type": "ADME, organism-based", "set-up": "dose 1.29 mg/kg, route intravenous", "conditions": "in vivo", "in_short": "as §1"}},
  "data": [
    {"compound": "CC(C)c1ccc(NC(=O)c2c[nH]c3ccccc3c2=O)cc1N", "values": [
      {"measurement": "EC50", "setting": "[1]", "value": 300, "unit": "nM"}
    ]},
    {"compound": "CC(C)(C)c1ccc(NC(=O)c2c[nH]c3ccccc3c2=O)cc1F", "values": [
      {"measurement": "EC50", "setting": "[1]", "value": 100, "unit": "nM"}
    ]},
    {"compound": "CCc1ccccc1NC(=O)c1c[nH]c2ccccc2c1=O", "values": [
      {"measurement": "EC50", "setting": "[1]", "value": 200, "unit": "nM"}
    ]},
    {"compound": "CC(C)(C)c1cc(F)c(NC(=O)c2c[nH]c3ccccc3c2=O)cc1O", "values": [
      {"measurement": "half-life", "setting": "[2]", "value": 1.1, "unit": "h"},
      {"measurement": "Vd", "setting": "[3]", "value": 2.9, "unit": "L/kg"},
      {"measurement": "AUC(0-inf)", "setting": "[4]", "value": 520, "unit": "ng·h/mL"},
      {"measurement": "clearance", "setting": "[5]", "value": 62.9, "unit": "mL/min/kg"},
      {"measurement": "EC50", "setting": "[1]", "value": 2, "unit": "nM"}
    ]},
    {"compound": "O=C(Nc1cnc2ccccc2c1O)c1ccc2cc[nH]c2c1", "values": [
      {"measurement": "Activity", "setting": "[6]", "value": 8, "unit": "%"}
    ]},
    {"compound": "O=C(c1cnccc1O)N(Cc1ccccc1)Cc1ccccc1", "values": [
      {"measurement": "Activity", "setting": "[6]", "value": 2, "unit": "%"}
    ]},
    {"compound": "CC(=O)Nc1cc(NC(=O)c2c[nH]c3ccccc3c2=O)ccc1C(C)(C)C", "values": [
      {"measurement": "Activity", "setting": "[6]", "value": 24, "unit": "%"}
    ]},
    {"compound": "Nc1cccc(NC(=O)c2c[nH]c3ccccc3c2=O)c1", "values": [
      {"measurement": "EC50", "setting": "[1]", "value": 6900, "unit": "nM"}
    ]},
    {"compound": "O=C(Nc1ccc2cc[nH]c2n1)c1c[nH]c2ccccc2c1=O", "values": [
      {"measurement": "Activity", "setting": "[6]", "value": 13, "unit": "%"}
    ]},
    {"compound": "COC(=O)Nc1cc(NC(=O)c2c[nH]c3ccccc3c2=O)ccc1C(C)(C)C", "values": [
      {"measurement": "EC50", "setting": "[1]", "value": 3500, "unit": "nM"}
    ]},
    {"compound": "O=C(c1c[nH]c2ccccc2c1=O)N(Cc1ccccc1)Cc1ccccc1", "values": [
      {"measurement": "EC50", "setting": "[1]", "value": 2100, "unit": "nM"}
    ]},
    {"compound": "O=C(Nc1ccc2c(c1)NCC2)c1c[nH]c2ccccc2c1=O", "values": [
      {"measurement": "EC50", "setting": "[1]", "value": 400, "unit": "nM"}
    ]},
    {"compound": "CC(C)(C)c1cc2cc[nH]c2cc1NC(=O)c1c[nH]c2ccccc2c1=O", "values": [
      {"measurement": "half-life", "setting": "[7]", "value": 2.9, "unit": "h"},
      {"measurement": "Vd", "setting": "[8]", "value": 3.3, "unit": "L/kg"},
      {"measurement": "AUC(0-inf)", "setting": "[9]", "value": 2640, "unit": "ng·h/mL"},
      {"measurement": "clearance", "setting": "[10]", "value": 15.8, "unit": "mL/min/kg"},
      {"measurement": "EC50", "setting": "[1]", "value": 11, "unit": "nM"}
    ]},
    {"compound": "O=c1c(S(=O)(=O)Nc2ccc3cc[nH]c3c2)c[nH]c2ccccc12", "values": [
      {"measurement": "Activity", "setting": "[6]", "value": 1, "unit": "%"}
    ]},
    {"compound": "CCc1c[nH]c2cc(NC(=O)c3c[nH]c4ccccc4c3=O)ccc12", "values": [
      {"measurement": "EC50", "setting": "[1]", "value": 100, "unit": "nM"}
    ]},
    {"compound": "CCc1ccc(NC(=O)c2c[nH]c3ccccc3c2=O)cc1N", "values": [
      {"measurement": "EC50", "setting": "[1]", "value": 1700, "unit": "nM"}
    ]},
    {"compound": "CC(C)(C)c1c[nH]c2cc(NC(=O)c3c[nH]c4ccccc4c3=O)ccc12", "values": [
      {"measurement": "half-life", "setting": "[11]", "value": 1.3, "unit": "h"},
      {"measurement": "AUC(0-inf)", "setting": "[12]", "value": 700, "unit": "ng·h/mL"},
      {"measurement": "clearance", "setting": "[13]", "value": 60.7, "unit": "mL/min/kg"},
      {"measurement": "Vd", "setting": "[14]", "value": 4.4, "unit": "L/kg"},
      {"measurement": "EC50", "setting": "[1]", "value": 9, "unit": "nM"}
    ]},
    {"compound": "CC(C)(C)c1ccc(NC(=O)c2c[nH]c3ccccc3c2=O)cc1N", "values": [
      {"measurement": "EC50", "setting": "[1]", "value": 100, "unit": "nM"}
    ]},
    {"compound": "CC(C)(C)c1ccc(NC(=O)c2c[nH]c3ccccc3c2=O)cc1O", "values": [
      {"measurement": "Vd", "setting": "[15]", "value": 2.9, "unit": "L/kg"},
      {"measurement": "half-life", "setting": "[16]", "value": 0.7, "unit": "h"},
      {"measurement": "AUC(0-inf)", "setting": "[17]", "value": 260, "unit": "ng·h/mL"},
      {"measurement": "EC50", "setting": "[1]", "value": 3, "unit": "nM"},
      {"measurement": "clearance", "setting": "[18]", "value": 85.6, "unit": "mL/min/kg"}
    ]},
    {"compound": "O=c1c(CNc2ccc3cc[nH]c3c2)c[nH]c2ccccc12", "values": [
      {"measurement": "Activity", "setting": "[6]", "value": 1, "unit": "%"}
    ]},
    {"compound": "CC(C)(C)c1ccc(NC(=O)c2c[nH]c3ccccc3c2=O)cc1", "values": [
      {"measurement": "EC50", "setting": "[1]", "value": 100, "unit": "nM"}
    ]},
    {"compound": "O=C(Nc1ccc2ccccc2c1)c1c[nH]c2ccccc2c1=O", "values": [
      {"measurement": "EC50", "setting": "[1]", "value": 800, "unit": "nM"}
    ]},
    {"compound": "O=C(Oc1ccc2cc[nH]c2c1)c1c[nH]c2ccccc2c1=O", "values": [
      {"measurement": "Activity", "setting": "[6]", "value": 19, "unit": "%"}
    ]},
    {"compound": "O=C(Nc1ccccc1)c1c[nH]c2ccccc2c1=O", "values": [
      {"measurement": "EC50", "setting": "[1]", "value": 1300, "unit": "nM"}
    ]}
  ]
}
